Assay results taken from ChEMBL document CHEMBL1135162, “Synthesis and evaluation of N-substituted 1,4-oxazepanyl Sordaricins as selective fungal EF-2 inhibitors” (2002).
≈ marks a conversion by molar mass, not a printed value.

Columns and labels:
Assay type in all cases: functional
Aspergillus fumigatus = test: Tested for in vitro antifungal activity against Aspergillus fumigatus ATCC 26430
Outline: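 Mould grown in microplates in RPMI1640 buffered at pH 7.0, incubated at 30 °C. MIC is the lowest test-compound concentration that inhibits growth by 80%.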

Candida albicans [1] = test: Tested for in vitro antifungal activity against Candida albicans ATCC 24433
Outline: (§1)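 Microplate growth assay in RPMI1640 medium buffered at pH 7.0, incubated at 35 °C. MIC is the lowest test-compound concentration that inhibits fungal growth by 80%.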

Candida albicans [2] = test: Tested for in vitro antifungal activity against Candida albicans ATCC 24433 in the presence of horse serum (20%)
Outline: (§2)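 RPMI1640 medium buffered at pH 7.0, with 20% horse serum added for the incubation. Microplates incubated at 35 °C. MIC is the lowest concentration giving 80% inhibition of fungal growth.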

Candida albicans [3] = test: Tested for in vitro antifungal activity against Candida albicans ATCC 64550; outline: as §1
Candida albicans [4] = test: Tested for in vitro antifungal activity against Candida albicans SANK51486; outline: as §1
Candida albicans [5] = test: Tested for in vitro antifungal activity against Candida albicans SANK51486 in the presence of horse serum (20%); outline: as §2
Candida albicans [6] = test: Tested for in vitro antifungal activity against Candida albicans TIMM3164; outline: as §1
Candida parapsilosis = test: Tested for in vitro antifungal activity against Candida parapsilosis ATCC 90018; settings: Lodderomyces parapsilosis; outline: as §1
Cryptococcus neoformans = test: Tested for in vitro antifungal activity against Cryptococcus neoformans TIMM1855
Outline: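 Yeast grown in microplates in yeast nitrogen base buffered at pH 7.0, incubated at 35 °C. MIC is the lowest concentration inhibiting growth by 80%.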

Candida tropicalis = test: Tested for in vitro antifungal activity against Candida tropicalis ATCC750; outline: as §1
Nakaseomyces glabratus = test: Tested for in vitro antifungal activity against Candida glabrata ATCC 90030; outline: as §1

SMILES	MIC (Aspergillus fumigatus)	MIC (Candida albicans [1])	MIC (Candida albicans [2])	MIC (Candida albicans [3])	MIC (Candida albicans [4])	MIC (Candida albicans [5])	MIC (Candida albicans [6])	MIC (Candida parapsilosis)	MIC (Cryptococcus neoformans)	MIC (Candida tropicalis)	MIC (Nakaseomyces glabratus)
C=C(CF)CN1C[C@H](OCC23C[C@@H]4[C@H](C)CC[C@H]4C4(C=O)CC2C=C(C(C)C)C34C(=O)O)O[C@H](C)[C@@H](OC)C1 (stereo not given in full)	> 16 mg/L	≤ 0.031 mg/L	0.5 mg/L	≤ 0.031 mg/L	≤ 0.031 mg/L	0.5 mg/L	≤ 0.031 mg/L	> 16 mg/L	0.25 mg/L (≈ 0.456 µM)	0.25 mg/L (≈ 0.456 µM)	0.5 mg/L (≈ 0.913 µM)
CO[C@H]1CN(CC=C(C)C)C[C@H](OCC23C[C@@H]4[C@H](C)CC[C@H]4C4(C=O)CC2C=C(C(C)C)C34C(=O)O)O[C@@H]1C (stereo not given in full)	> 16 mg/L	0.25 mg/L (≈ 0.46 µM)	2 mg/L	0.5 mg/L (≈ 0.92 µM)	0.125 mg/L (≈ 0.23 µM)	1 mg/L	0.25 mg/L (≈ 0.46 µM)	> 16 mg/L	> 16 mg/L	2 mg/L (≈ 3.68 µM)	16 mg/L (≈ 29.4 µM)
COc1ccc(CN2C[C@H](OCC34C[C@@H]5[C@H](C)CC[C@H]5C5(C=O)CC3C=C(C(C)C)C45C(=O)O)O[C@H](C)[C@@H](OC)C2)cc1 (stereo not given in full)	> 32 mg/L	≤ 0.063 mg/L	1 mg/L	≤ 0.063 mg/L	≤ 0.063 mg/L	0.5 mg/L	≤ 0.063 mg/L	> 32 mg/L	2 mg/L (≈ 3.36 µM)	0.25 mg/L (≈ 0.42 µM)	0.25 mg/L (≈ 0.42 µM)
CO[C@H]1CN(CC2=CCCCC2)C[C@H](OCC23C[C@@H]4[C@H](C)CC[C@H]4C4(C=O)CC2C=C(C(C)C)C34C(=O)O)O[C@@H]1C (stereo not given in full)	> 16 mg/L	0.125 mg/L (≈ 0.219 µM)	8 mg/L	0.125 mg/L (≈ 0.219 µM)	0.063 mg/L (≈ 0.111 µM)	4 mg/L	0.125 mg/L (≈ 0.219 µM)	> 16 mg/L	8 mg/L (≈ 14 µM)	1 mg/L (≈ 1.76 µM)	4 mg/L (≈ 7.02 µM)
C/C=C/C=C\C(=O)O[C@H]1[C@H](O)[C@H](OCC23C[C@@H]4[C@H](C)CC[C@H]4C4(C=O)CC2C=C(C(C)C)C34C(=O)O)O[C@H](C)[C@H]1OC (stereo not given in full)	> 4 mg/L	0.5 mg/L (≈ 0.852 µM)	4 mg/L	0.5 mg/L (≈ 0.852 µM)	0.25 mg/L (≈ 0.426 µM)		0.5 mg/L (≈ 0.852 µM)	> 4 mg/L	0.25 mg/L (≈ 0.426 µM)	0.5 mg/L (≈ 0.852 µM)	> 4 mg/L
CO[C@H]1CN(Cc2ccccc2)C[C@H](OCC23C[C@@H]4[C@H](C)CC[C@H]4C4(C=O)CC2C=C(C(C)C)C34C(=O)O)O[C@@H]1C (stereo not given in full)	> 32 mg/L	≤ 0.063 mg/L	1 mg/L	≤ 0.063 mg/L	≤ 0.063 mg/L	0.5 mg/L	0.125 mg/L (≈ 0.221 µM)	> 32 mg/L	4 mg/L (≈ 7.07 µM)	0.25 mg/L (≈ 0.442 µM)	0.5 mg/L (≈ 0.884 µM)
CO[C@H]1CN(Cc2ccc(SC)cc2)C[C@H](OCC23C[C@@H]4[C@H](C)CC[C@H]4C4(C=O)CC2C=C(C(C)C)C34C(=O)O)O[C@@H]1C (stereo not given in full)	> 16 mg/L	0.063 mg/L (≈ 0.103 µM)	4 mg/L	0.125 mg/L (≈ 0.204 µM)	≤ 0.031 mg/L	2 mg/L	0.063 mg/L (≈ 0.103 µM)	> 16 mg/L	> 16 mg/L	0.5 mg/L (≈ 0.817 µM)	2 mg/L (≈ 3.27 µM)
CO[C@H]1CN(Cc2ccc(C)cc2)C[C@H](OCC23C[C@@H]4[C@H](C)CC[C@H]4C4(C=O)CC2C=C(C(C)C)C34C(=O)O)O[C@@H]1C (stereo not given in full)	> 16 mg/L	0.063 mg/L (≈ 0.109 µM)	8 mg/L	0.125 mg/L (≈ 0.216 µM)	≤ 0.031 mg/L	2 mg/L	0.125 mg/L (≈ 0.216 µM)	> 16 mg/L	> 16 mg/L	1 mg/L (≈ 1.72 µM)	2 mg/L (≈ 3.45 µM)
COc1cccc(CN2C[C@H](OCC34C[C@@H]5[C@H](C)CC[C@H]5C5(C=O)CC3C=C(C(C)C)C45C(=O)O)O[C@H](C)[C@@H](OC)C2)c1 (stereo not given in full)	> 16 mg/L	0.063 mg/L (≈ 0.106 µM)	2 mg/L	0.125 mg/L (≈ 0.21 µM)	≤ 0.031 mg/L	2 mg/L	0.063 mg/L (≈ 0.106 µM)	> 16 mg/L	2 mg/L (≈ 3.36 µM)	0.5 mg/L (≈ 0.839 µM)	8 mg/L (≈ 13.4 µM)
C=C(Cl)CN1C[C@H](OCC23C[C@@H]4[C@H](C)CC[C@H]4C4(C=O)CC2C=C(C(C)C)C34C(=O)O)O[C@H](C)C1 (stereo not given in full)	> 16 mg/L	0.031 mg/L (≈ 0.0613 µM)	0.5 mg/L	0.031 mg/L (≈ 0.0613 µM)	0.016 mg/L (≈ 0.0316 µM)	0.25 mg/L	0.031 mg/L (≈ 0.0613 µM)	8 mg/L (≈ 15.8 µM)	16 mg/L (≈ 31.6 µM)	0.125 mg/L (≈ 0.247 µM)	0.125 mg/L (≈ 0.247 µM)
CO[C@H]1CN(Cc2ccc(Cl)cc2)C[C@H](OCC23C[C@@H]4[C@H](C)CC[C@H]4C4(C=O)CC2C=C(C(C)C)C34C(=O)O)O[C@@H]1C (stereo not given in full)	> 32 mg/L	≤ 0.063 mg/L	8 mg/L	≤ 0.063 mg/L	≤ 0.063 mg/L	4 mg/L	≤ 0.063 mg/L	> 32 mg/L	4 mg/L (≈ 6.66 µM)	0.5 mg/L (≈ 0.833 µM)	1 mg/L (≈ 1.67 µM)
